From ChEMBL document CHEMBL3124841, “Discovery of vinyl sulfones as a novel class of neuroprotective agents toward Parkinson's disease therapy” (J Med Chem, 2014)

Assays:
[1] = molecular target: T1, Nuclear factor erythroid 2-related factor 2 (Mus musculus) (UniProt Q60795); test: Induction of Nrf2-dependent HO1 protein level in mouse BV-2 cells at 20 uM after 24 hrs by sandwich ELISA; assay type: cell-based
T1 sequence (whole entry): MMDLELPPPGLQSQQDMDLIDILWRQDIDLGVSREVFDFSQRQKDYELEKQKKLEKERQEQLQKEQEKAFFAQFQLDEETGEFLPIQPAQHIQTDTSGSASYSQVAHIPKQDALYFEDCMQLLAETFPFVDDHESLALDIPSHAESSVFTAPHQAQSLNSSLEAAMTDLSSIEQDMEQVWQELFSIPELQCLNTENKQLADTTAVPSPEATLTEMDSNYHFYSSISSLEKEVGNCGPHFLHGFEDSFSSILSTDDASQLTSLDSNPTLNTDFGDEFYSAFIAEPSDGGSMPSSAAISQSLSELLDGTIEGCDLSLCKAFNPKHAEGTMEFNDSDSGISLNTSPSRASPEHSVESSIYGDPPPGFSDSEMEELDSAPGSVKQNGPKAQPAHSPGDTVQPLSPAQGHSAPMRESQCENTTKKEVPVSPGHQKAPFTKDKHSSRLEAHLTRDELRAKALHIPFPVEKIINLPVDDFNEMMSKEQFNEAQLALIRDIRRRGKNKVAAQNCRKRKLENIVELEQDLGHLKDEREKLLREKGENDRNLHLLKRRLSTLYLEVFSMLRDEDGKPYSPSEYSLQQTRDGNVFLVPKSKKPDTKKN
Outline: (§1)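 Murine BV-2 microglia in DMEM/10% FBS, 2.0 × 10⁴ cells per well, treated at 20 μM for 24 h in triplicate. Lysates in NP-40 Tris buffer (pH 8.0) diluted tenfold; HO-1 measured by sandwich ELISA with HRP-streptavidin and Amplex Red fluorescence (ex 530/em 590 nm). Expressed as % of 0.04% DMSO vehicle control ± SEM; sulforaphane 5 μM as reference.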

[2] = molecular target: T1, Nuclear factor erythroid 2-related factor 2 (Mus musculus); test: Induction of Nrf2-dependent HO1 protein level in mouse BV-2 cells at 20 uM after 24 hrs by sandwich ELISA relative to control; assay type: cell-based; outline: as §1

Activity [1] [%]	fold change (FC) [2]	Compound
111	–	O=S(=O)(/C=C/c1ccc(F)cc1)c1ccc(Cl)cc1
148	1.5	COc1cccc(S(=O)(=O)/C=C/c2ccc(C(F)(F)F)cc2)c1
188	–	O=S(=O)(/C=C/c1cccc(C(F)(F)F)c1)c1ccccc1
248	–	O=S(=O)(/C=C/c1ccccc1C(F)(F)F)c1ccc(F)cc1
242	–	O=S(=O)(/C=C/c1ccccc1C(F)(F)F)c1ccc(Cl)cc1
133	1.3	COc1ccc(/C=C/S(=O)(=O)c2ccc(OC)cc2)cc1
127	–	O=S(=O)(/C=C/c1cccc(Cl)c1)c1ccc(Cl)cc1
141	–	O=S(=O)(/C=C/c1ccc(F)cc1)c1ccc(F)cc1
174	1.7	COc1ccc(S(=O)(=O)/C=C/c2ccccc2F)cc1
105	–	O=S(=O)(/C=C/c1cccc(F)c1)c1ccc(Cl)cc1
141	1.4	COc1ccc(S(=O)(=O)/C=C/c2ccccc2N)cc1
353	3.5	COc1ccccc1S(=O)(=O)/C=C/c1cccc(F)c1
330	3.3	COc1ccccc1S(=O)(=O)/C=C/c1ccc(Cl)cc1
153	–	COc1ccc(S(=O)(=O)/C=C/c2cccc(C(F)(F)F)c2)cc1OC
241	–	O=S(=O)(/C=C/c1ccccc1F)c1ccc(F)cc1
137	–	O=S(=O)(/C=C/c1cccc(Cl)c1)c1ccc(F)cc1
177	–	O=S(=O)(/C=C/c1cccc(F)c1)c1ccc(F)cc1
117	–	O=S(=O)(/C=C/c1ccc(Cl)cc1)c1ccc(Cl)cc1
214	2.1	COc1ccc(S(=O)(=O)/C=C/c2cccc(C(F)(F)F)c2)cc1

Activity [1] [%]	fold change (FC) [2]	Compound
193	–	O=S(=O)(/C=C/c1ccccc1C(F)(F)F)c1ccccc1
119	–	COc1ccc(S(=O)(=O)/C=C/c2ccc(C(F)(F)F)cc2)cc1OC
228	2.3	COc1cccc(S(=O)(=O)/C=C/c2ccc(Cl)cc2)c1
259	2.6	COc1ccccc1S(=O)(=O)/C=C/c1ccc(F)cc1
251	2.5	COc1cccc(S(=O)(=O)/C=C/c2ccccc2C(F)(F)F)c1
160	1.6	COc1cccc(S(=O)(=O)/C=C/c2ccc(F)cc2)c1
155	–	O=S(=O)(/C=C/c1ccc(C(F)(F)F)cc1)c1ccccc1
146	1.5	COc1ccc(S(=O)(=O)/C=C/c2cccc(OC)c2)cc1
126	1.2	COc1ccc(S(=O)(=O)/C=C/c2ccccc2OC)cc1
158	–	O=S(=O)(/C=C/c1cccc(C(F)(F)F)c1)c1ccc(F)cc1
158	1.6	COc1ccc(S(=O)(=O)/C=C/c2ccccc2Cl)cc1
112	–	O=S(=O)(/C=C/c1ccc(Cl)cc1)c1ccc(F)cc1
225	–	O=S(=O)(/C=C/c1ccccc1Cl)c1ccc(F)cc1
373	3.7	COc1ccccc1S(=O)(=O)/C=C/c1ccccc1F
169	–	O=S(=O)(/C=C/c1ccccc1Cl)c1ccc(Cl)cc1
212	2.1	COc1ccc(S(=O)(=O)/C=C/c2ccccc2OC(F)(F)F)cc1
204	–	COc1ccc(S(=O)(=O)/C=C/c2ccccc2C(F)(F)F)cc1OC
284	2.8	COc1cccc(S(=O)(=O)/C=C/c2ccccc2Cl)c1
125	1.2	COc1ccc(S(=O)(=O)/C=C/c2cccc(Cl)c2)cc1

Activity [1] [%]	fold change (FC) [2]	Compound
203	2	COc1ccc(S(=O)(=O)/C=C/c2cccc(F)c2)cc1
111	1.1	COc1cccc(S(=O)(=O)/C=C/c2cccc(Cl)c2)c1
256	2.6	COc1ccccc1S(=O)(=O)/C=C/c1cccc(C(F)(F)F)c1
136	1.4	COc1cccc(S(=O)(=O)/C=C/c2cccc(F)c2)c1
125	–	O=S(=O)(/C=C/c1ccc(C(F)(F)F)cc1)c1ccc(F)cc1
169	1.7	COc1ccc(S(=O)(=O)/C=C/c2ccc(Cl)cc2)cc1
154	1.5	COc1ccc(S(=O)(=O)/C=C/c2ccc(C(F)(F)F)cc2)cc1
258	2.6	COc1ccc(S(=O)(=O)/C=C/c2ccccc2C(F)(F)F)cc1
164	–	COc1ccc(C(=O)/C=C/c2ccccc2C(F)(F)F)cc1
140	–	O=S(=O)(/C=C/c1ccc(C(F)(F)F)cc1)c1ccc(Cl)cc1
134	–	COc1ccc([S+]([O-])/C=C/c2ccccc2C(F)(F)F)cc1 (stereo not drawn)
177	1.8	COc1ccc(S(=O)(=O)/C=C/c2ccc(F)cc2)cc1
328	3.3	COc1ccccc1S(=O)(=O)/C=C/c1ccccc1C(F)(F)F
107	–	O=S(=O)(/C=C/c1ccccc1F)c1ccc(Cl)cc1
357	3.6	COc1ccccc1S(=O)(=O)/C=C/c1ccc(C(F)(F)F)cc1
204	2	COc1cccc(S(=O)(=O)/C=C/c2cccc(C(F)(F)F)c2)c1
148	1.5	COc1cccc(S(=O)(=O)/C=C/c2ccccc2F)c1
245	2.4	COc1ccccc1S(=O)(=O)/C=C/c1cccc(Cl)c1
111	–	O=S(=O)(/C=C/c1cccc(C(F)(F)F)c1)c1ccc(Cl)cc1
